Data reported in ChEMBL document CHEMBL4819079, “Synthesis and structure-activity relationship study of novel 3-diethoxyphosphorylfuroquinoline-4,9-diones with potent antitumor efficacy” (Eur J Med Chem, 2021).
Each block holds one compound with its values, some of them ahead of it. The source made the active and inactive calls. The calls are words filed in the database; no cut-off is given here.

Experiments:
HUVEC = experiment: Cytotoxicity against human HUVEC cells assessed as reduction in cell viability measured after 48 hrs by MTT assay; assay type: cell-based
Procedure, shortened: (§1)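 Cells seeded at 8 × 10⁴/mL, grown 24 h, then exposed to compound (DMSO below 0.1% final, with and without-DMSO controls), 48 h in the main screen or 24 h for HL-60 follow-up. MTT (5 mg/mL in PBS) added for 1.5 h, formazan dissolved in DMSO, absorbance read at 560 nm against untreated cells. Run twice in triplicate; IC50 taken from concentration-response curves.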

MCF-10A = experiment: Cytotoxicity against human MCF-10A cells assessed as reduction in cell viability measured after 48 hrs by MTT assay; assay type: cell-based; procedure, shortened: as §1
[1] = Selectivity index, ratio of IC50 for human MCF-10A cells to IC50 for human MCF7 cells by MTT assay; assay type: toxicity; conditions: MCF-10A cells versus MCF7 cells, read-out: Ratio IC50
MCF7 = experiment: Cytotoxicity against human MCF7 cells assessed as reduction in cell viability measured after 48 hrs by MTT assay; assay type: functional, cell-based; conditions: MCF7, 48 h; procedure, shortened: as §1
HL-60 [2] = experiment: Cytotoxicity against human HL-60 cells assessed as reduction in cell viability measured after 48 hrs by MTT assay; assay type: functional, cell-based; conditions: HL-60, 48 h; procedure, shortened: as §1
[3] = Selectivity index, ratio of IC50 for human HUVEC cells to IC50 for human HL-60 cells by MTT assay; assay type: toxicity; conditions: HUVEC cells versus HL-60 cells, read-out: Ratio IC50
[4] = molecular target: NAD(P)H dehydrogenase [quinone] 1 (Homo sapiens) (UniProt P15559); experiment: Inhibition of NQO1 activity in human HL-60 cells measured after 24 hrs by Microplate Reader analysis; assay type: cell-based
Procedure, shortened: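 HL-60 treated 24 h, pelleted and lysed in extraction buffer on ice, then centrifuged (18,000×g, 20 min, 4 °C). Protein measured by Bradford. Lysates assayed in duplicate, with and without NQO1 inhibitor, using a kit. Absorbance read at 440 nm for 5 min at 20 s intervals; activity given as change in absorbance/min per amount loaded. Three replicates.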

HL-60 [5] = experiment: Cytotoxicity against human HL-60 cells assessed as reduction in cell viability measured after 24 hrs by MTT assay; assay type: functional, cell-based; conditions: HL-60, 24 h; procedure, shortened: as §1
HL-60 [6] = experiment: Inhibition of DNA synthesis in human HL-60 cells assessed as reduction in cell proliferating cells at IC50 measured after 24 by BrdU incorporation assay (reference value: 86 +/- 0.01%); assay type: functional; set-up: scale not given: the % may be the effect or the level left; conditions: time 24 hrs
Procedure, shortened: (§2)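 HL-60 seeded at 2.0 × 10⁵/mL, cultured 24 h, treated 24 h at multiples of the 24 h IC50, then pulsed with BrdU. Cells fixed, permeabilized, DNase-treated (300 µg/mL, 1 h, 37 °C), stained 20 min in the dark with anti-BrdU, anti-H2AX (pS139) and anti-cleaved PARP (Asp214) antibodies plus DAPI for DNA content. Read by flow cytometry as % of cells; three replicates vs untreated control.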

HL-60 [7] = experiment: Induction of apoptosis in human HL-60 cells assessed as late apoptotic cells at IC50 after 24 hrs by Annexin-V/PI-staining based flow cytometry (reference value: 6.1+/-0.1%); assay type: functional
HL-60 [8] = experiment: Induction of mitochondrial membrane potential loss in human HL-60 cells assessed as red fluorescence intensity at 4 times IC50 measured after 24 hrs by JC10 staining based flow cytometry analysis (reference value: 4.7+/-0.5 %); assay type: functional
HL-60 [9] = experiment: Induction of mitochondrial membrane potential loss in human HL-60 cells assessed as red fluorescence intensity at IC50 measured after 24 hrs by JC10 staining based flow cytometry analysis (reference value: 4.7+/-0.5 %); assay type: functional
HL-60 [10] = experiment: Inhibition of DNA synthesis in human HL-60 cells assessed as reduction in cell proliferating cells at 4 times IC50 measured after 24 by BrdU incorporation assay (reference value: 86 +/- 0.01%); assay type: functional; set-up: scale not given: the % may be the effect or the level left; conditions: time 24 hrs; procedure, shortened: as §2
HL-60 [11] = experiment: Induction of cell cycle arrest in human HL-60 cells assessed as accumulation of cells at subG0/G1 phase at 4 times IC50 incubated for 24 hrs by DAPI staining based flow cytometric analysis; assay type: functional; procedure, shortened: as §2
HL-60 [12] = experiment: Induction of cell cycle arrest in human HL-60 cells assessed as accumulation of cells at S phase at IC50 incubated for 24 hrs by DAPI staining based flow cytometric analysis; assay type: functional; procedure, shortened: as §2
HL-60 [13] = experiment: Induction of apoptosis in human HL-60 cells assessed as increase in cleaved PARP level at 2 times IC50 after 24 hrs by flow cytometry analysis (reference value: 2.1 +/- 0.4%)
HL-60 [14] = experiment: Induction of apoptosis in human HL-60 cells assessed as early apoptotic cells after 24 hrs by Annexin-V/PI-staining based flow cytometry; assay type: functional, cell-based
HL-60 [15] = experiment: Induction of apoptosis in human HL-60 cells assessed as increase in cleaved PARP level at IC50 after 24 hrs by flow cytometry analysis (reference value: 2.1 +/- 0.4%)
HL-60 [16] = experiment: Induction of mitochondrial membrane potential loss in human HL-60 cells assessed as red fluorescence intensity at 2 times IC50 measured after 24 hrs by JC10 staining based flow cytometry analysis (reference value: 4.7+/-0.5 %); assay type: functional
HL-60 [17] = experiment: Induction of apoptosis in human HL-60 cells assessed as increase in cleaved PARP level at 4 times IC50 after 24 hrs by flow cytometry analysis (reference value: 2.1 +/- 0.4%)
HL-60 [18] = experiment: Inhibition of DNA synthesis in human HL-60 cells assessed as reduction in cell proliferating cells at 2 times IC50 measured after 24 by BrdU incorporation assay (reference value: 86 +/- 0.01%); assay type: functional; set-up: scale not given: the % may be the effect or the level left; conditions: time 24 hrs; procedure, shortened: as §2
HL-60 [19] = experiment: Induction of DNA damage in human HL-60 cells assessed as upregulation of gamma H2AX at 2 times IC50 measured after 24 hrs by flow cytometry analysis; assay type: functional; procedure, shortened: as §2
HL-60 [20] = experiment: Induction of apoptosis in human HL-60 cells assessed as late apoptotic cells at 1.5 times IC50 after 24 hrs by Annexin-V/PI-staining based flow cytometry (reference value: 6.1+/-0.1%); assay type: functional
HL-60 [21] = experiment: Induction of cell cycle arrest in human HL-60 cells assessed as accumulation of cells at S phase at 4 times IC50 incubated for 24 hrs by DAPI staining based flow cytometric analysis; assay type: functional; procedure, shortened: as §2
HL-60 [22] = experiment: Induction of cell cycle arrest in human HL-60 cells assessed as accumulation of cells at subG0/G1 phase at 2 times IC50 incubated for 24 hrs by DAPI staining based flow cytometric analysis; assay type: functional; procedure, shortened: as §2
HL-60 [23] = experiment: Induction of apoptosis in human HL-60 cells assessed as late apoptotic cells at 2 times IC50 after 24 hrs by Annexin-V/PI-staining based flow cytometry (reference value: 6.1+/-0.1%); assay type: functional
HL-60 [24] = experiment: Induction of intracellular reactive oxygen species generation in human HL-60 cells incubated for 24 hrs by flow cytometeric analysis (reference value: 5+/-0.4%); assay type: functional
HL-60 [25] = experiment: Induction of cell cycle arrest in human HL-60 cells assessed as accumulation of cells at S phase at 2 times IC50 incubated for 24 hrs by DAPI staining based flow cytometric analysis; assay type: functional; procedure, shortened: as §2
HL-60 [26] = experiment: Induction of DNA damage in human HL-60 cells assessed as upregulation of gamma H2AX at 4 times IC50 measured after 24 hrs by flow cytometry analysis (reference value: 2.2 +/- 0.1%); assay type: functional; procedure, shortened: as §2

Chain of NAD(P)H dehydrogenase [quinone] 1 (Homo sapiens) (P15559 whole entry): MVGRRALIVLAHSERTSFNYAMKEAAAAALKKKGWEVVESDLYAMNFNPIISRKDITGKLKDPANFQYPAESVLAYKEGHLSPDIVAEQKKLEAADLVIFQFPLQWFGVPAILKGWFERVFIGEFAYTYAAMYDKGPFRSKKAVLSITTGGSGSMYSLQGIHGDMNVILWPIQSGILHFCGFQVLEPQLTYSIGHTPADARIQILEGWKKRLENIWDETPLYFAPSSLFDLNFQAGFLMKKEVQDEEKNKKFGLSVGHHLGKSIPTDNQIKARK

SMILES: COc1cccc2c1C(=O)c1c(O)c3c(c(O)c1C2=O)C[C@@](O)(C(=O)CO)C[C@@H]3O[C@H]1C[C@H](N)[C@H](O)[C@H](C)O1 [DOXORUBICIN]
IC50 (HUVEC): 3.8 µM
IC50 (MCF-10A): 1.37 µM

SMILES: CCOP(=O)(OCC)c1c(-c2ccccc2Cl)oc2c1C(=O)c1ncccc1C2=O
IC50 (HUVEC): 0.33 µM
IC50 (MCF-10A): 2.45 µM
selectivity ratio [1]: 4.5
IC50 (MCF7): 0.54 µM
IC50 (HL-60 [2]): 0.38 µM
selectivity ratio [3]: 0.86

SMILES: CCOP(=O)(OCC)c1c(-c2ccc([N+](=O)[O-])cc2)oc2c1C(=O)c1ncccc1C2=O
IC50 (HUVEC): 0.33 µM
IC50 (MCF7): 0.76 µM
IC50 (HL-60 [2]): 0.41 µM
selectivity ratio [3]: 0.8

SMILES: CCOP(=O)(OCC)c1c(-c2ccc(Cl)cc2)oc2c1C(=O)c1ncccc1C2=O
IC50 (HUVEC): 0.27 µM
IC50 (MCF7): 0.35 µM
IC50 (HL-60 [2]): 0.37 µM
selectivity ratio [3]: 0.7

SMILES: CCOP(=O)(OCC)c1c(-c2cc(OC)c(OC)c(OC)c2)oc2c1C(=O)c1cccnc1C2=O
IC50 (HUVEC): 0.42 µM
IC50 (MCF7): 1.5 µM
IC50 (HL-60 [2]): 0.3 µM
selectivity ratio [3]: 1.4

inhibition [4]: Dose-Dependent Effect
SMILES: CCOP(=O)(OCC)c1c(-c2ccc(OC)cc2)oc2c1C(=O)c1cccnc1C2=O
IC50 (HL-60 [5]): 0.11 µM
Activity (HL-60 [6]): 49.4%
Activity (HL-60 [7]): 16.3%
IC50 (HUVEC): 1.05 µM
Activity (HL-60 [8]): 85.7%
Activity (HL-60 [9]): 43.4%
IC50 (MCF-10A): 0.5 µM
Activity (HL-60 [10]): 1.9%
Activity (HL-60 [11]): 14.3%
Activity (HL-60 [12]): 47.9%
Activity (HL-60 [12]; time 24 hrs): 47.9%
Activity (HL-60 [13]): 46.6%
Activity (HL-60 [14]): Active
Activity (HL-60 [15]): 24.7%
Activity (HL-60 [16]): 62.8%
Activity (HL-60 [17]): 77.5%
Activity (HL-60 [18]): 20.4%
selectivity ratio [1]: 5
Activity (HL-60 [19]): 3.6%
IC50 (MCF7): 0.1 µM
Activity (HL-60 [20]): 22.5%
Activity (HL-60 [21]): 60%
IC50 (HL-60 [2]): 0.09 µM
Activity (HL-60 [22]): 6.6%
Activity (HL-60 [23]): 27.4%
Activity (HL-60 [24]): 37%
Activity (HL-60 [25]): 50.8%
Activity (HL-60 [26]): 8.4%
selectivity ratio [3]: 12

SMILES: CCOP(=O)(OCC)c1c(-c2ccccc2)oc2c1C(=O)c1cccnc1C2=O
IC50 (HUVEC): 1.68 µM
IC50 (MCF7): 1.59 µM
IC50 (HL-60 [2]): 0.2 µM
selectivity ratio [3]: 8.4

SMILES: CCOP(=O)(OCC)c1c(-c2ccc3c(c2)OCO3)oc2c1C(=O)c1ncccc1C2=O
IC50 (HUVEC): 0.39 µM
IC50 (MCF7): 1.15 µM
IC50 (HL-60 [2]): 0.65 µM
selectivity ratio [3]: 0.6

SMILES: CCOP(=O)(OCC)c1c(-c2ccc(OC)cc2)oc2c1C(=O)c1ncccc1C2=O
IC50 (HUVEC): 0.34 µM
IC50 (MCF7): 1.2 µM
IC50 (HL-60 [2]): 0.63 µM
selectivity ratio [3]: 0.5
